Our source for the Ki values is ChEMBL document CHEMBL1132574, “Metallopeptidase inhibitors of tetanus toxin: A combinatorial approach” (J Med Chem, 1999).

Usually Ki stands for the equilibrium dissociation constant of an inhibitor or competing ligand from its target. High values mean lower affinity, low ones higher affinity.

The target in the assay is T1, Tetanus toxin (Clostridium tetani (strain Massachusetts / E88), UniProt P04958).
T1 sequence (P04958 whole entry): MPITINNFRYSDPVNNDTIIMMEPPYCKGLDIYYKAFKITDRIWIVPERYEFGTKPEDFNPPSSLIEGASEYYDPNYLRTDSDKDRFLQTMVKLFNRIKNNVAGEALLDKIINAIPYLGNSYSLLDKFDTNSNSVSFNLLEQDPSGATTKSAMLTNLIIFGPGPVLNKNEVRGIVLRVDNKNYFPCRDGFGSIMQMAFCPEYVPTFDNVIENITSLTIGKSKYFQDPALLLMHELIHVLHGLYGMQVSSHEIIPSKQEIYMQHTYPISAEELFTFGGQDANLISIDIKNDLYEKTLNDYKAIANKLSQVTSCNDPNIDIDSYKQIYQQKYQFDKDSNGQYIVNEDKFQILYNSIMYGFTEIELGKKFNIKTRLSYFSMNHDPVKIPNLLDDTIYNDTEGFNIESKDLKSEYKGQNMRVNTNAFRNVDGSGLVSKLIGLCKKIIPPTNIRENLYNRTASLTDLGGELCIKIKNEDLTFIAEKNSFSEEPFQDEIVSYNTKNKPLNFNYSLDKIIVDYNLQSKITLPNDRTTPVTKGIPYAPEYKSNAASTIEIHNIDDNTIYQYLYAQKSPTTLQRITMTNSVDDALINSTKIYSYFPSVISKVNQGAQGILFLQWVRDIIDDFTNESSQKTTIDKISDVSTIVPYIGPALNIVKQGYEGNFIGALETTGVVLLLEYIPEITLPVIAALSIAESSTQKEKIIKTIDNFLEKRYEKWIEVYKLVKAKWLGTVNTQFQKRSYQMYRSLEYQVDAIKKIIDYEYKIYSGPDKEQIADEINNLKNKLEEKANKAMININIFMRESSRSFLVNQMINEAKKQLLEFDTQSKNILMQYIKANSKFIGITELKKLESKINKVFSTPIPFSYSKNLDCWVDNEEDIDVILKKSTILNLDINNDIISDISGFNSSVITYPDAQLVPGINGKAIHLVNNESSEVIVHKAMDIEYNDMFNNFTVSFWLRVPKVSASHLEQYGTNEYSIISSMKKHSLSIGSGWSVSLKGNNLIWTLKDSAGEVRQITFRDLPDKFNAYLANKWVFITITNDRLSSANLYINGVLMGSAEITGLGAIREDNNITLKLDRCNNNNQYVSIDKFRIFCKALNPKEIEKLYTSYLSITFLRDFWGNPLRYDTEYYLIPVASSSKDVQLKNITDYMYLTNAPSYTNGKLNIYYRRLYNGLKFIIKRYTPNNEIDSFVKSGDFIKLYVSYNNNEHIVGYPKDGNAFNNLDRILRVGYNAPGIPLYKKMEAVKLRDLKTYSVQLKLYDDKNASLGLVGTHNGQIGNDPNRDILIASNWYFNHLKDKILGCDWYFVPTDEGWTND
The assay can be described thus: Inhibition of tetanus neurotoxin (TeNt). In a few lines:
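TeNt metallopeptidase activity on the fluorescent substrate [Pya⁸⁸]S39-88 (40, 50, 66, 100, 200 μM) in 20 mM Hepes pH 7.4, 100 mM NaCl, 0.1 mM DTT at 37 °C. Inhibitor absent or at 1, 10, 33, 100 μM. Rate read by RP-HPLC as the appearance of fluorescent product [Pya⁸⁸]S77-88. Lineweaver–Burk analysis; mean of three independent experiments in triplicate.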
`NC(=O)CC[C@@H](N)CS` had a Ki of 250 µM. Turning to `N[C@@H](CS)CCS(N)(=O)=O`, the Ki is 100 µM. `C[C@@H](O)[C@H](NC(=O)[C@H](CCC(=O)O)NC(=O)[C@@H](Cc1ccccc1)NC(=O)C(S)[C@@H](N)CCC(=O)ON)C(=O)O` (mixture of isomers) returned a Ki of 100 µM. The compound `N[C@@H](CCS(N)(=O)=O)[C@@H](S)C(=O)N[C@@H](Cc1ccc(O)cc1)C(=O)N[C@@H](Cc1c[nH]cn1)C(=O)O` came in with a Ki of 5 µM.

`N[C@H](c1cccc(S(N)(=O)=O)c1)[C@H](S)C(=O)N[C@@H](Cc1ccc(O)cc1)C(=O)N[C@@H](Cc1c[nH]cn1)C(=O)NCc1ccccc1`: affinity was put at a Ki of 4 µM. With `N[C@@H](c1cccc(S(N)(=O)=O)c1)[C@H](S)C(=O)N[C@@H](Cc1ccc(O)cc1)C(=O)N[C@@H](Cc1c[nH]cn1)C(=O)NCc1ccccc1`, the inhibition constant Ki amounted to 9.6 µM.

`N[C@@H](c1cccc(S(N)(=O)=O)c1)[C@@H](S)C(=O)N[C@@H](Cc1ccc(O)cc1)C(=O)N[C@@H](Cc1c[nH]cn1)C(=O)NCc1ccccc1` gave a Ki of 3 µM. Compared with the last compound, the Ki is about 3.2-fold lower. Regarding `NC(CS)c1cccc(S(N)(=O)=O)c1` (stereo not drawn), affinity was put at a Ki of 35 µM. Turning to `N[C@@H](CCS(N)(=O)=O)[C@H](S)C(=O)N[C@@H](Cc1ccc(O)cc1)C(=O)N[C@@H](Cc1c[nH]cn1)C(=O)NCc1ccccc1`, the Ki is 6.8 µM. Compared with the last compound, the Ki is about 5.1-fold lower.

On to `N[C@H](c1cccc(S(N)(=O)=O)c1)[C@@H](S)C(=O)N[C@@H](Cc1ccc(O)cc1)C(=O)N[C@@H](Cc1c[nH]cn1)C(=O)NCc1ccccc1`, for which the Ki stood at 6 µM. As for `N[C@@H](CCS(N)(=O)=O)[C@H](S)C(=O)N[C@@H](Cc1ccc(O)cc1)C(=O)N[C@@H](Cc1c[nH]cn1)C(=O)O`, the Ki amounted to 15 µM. `C[C@@H](O)[C@H](NC(=O)[C@H](CCC(=O)O)NC(=O)[C@@H](Cc1ccccc1)NC(=O)C(S)[C@@H](N)CCC(=O)ON)C(=O)N[C@@H](CO)C(=O)O` (mixture of isomers) displayed a Ki of 80 µM. Against the preceding compound, the Ki is about 5.3-fold higher.

As for `N[C@@H](CCS(N)(=O)=O)[C@@H](S)C(=O)N[C@@H](Cc1ccc(O)cc1)C(=O)N[C@@H](Cc1cnc[nH]1)C(=O)NCc1ccccc1`, the Ki turned out to be 3.9 µM. This Ki lies about 21-fold lower than the previous one.
